Measurements as given in ChEMBL document CHEMBL1944507, “Structure-activity relationships for amide-, carbamate-, and urea-linked analogues of the tuberculosis drug (6S)-2-nitro-6-{[4-(trifluoromethoxy)benzyl]oxy}-6,7-dihydro-5H-imidazo[2,1-b][1,3]oxazine (PA-824)” (J Med Chem, 2012).
Values after ≈ are worked out from the molar mass of the structure shown.

Legend:
[1] = system: Mycobacterium tuberculosis; assay: Antimicrobial activity against Mycobacterium tuberculosis H37Rv ATCC 27294 harboring pFCA-lux AB gene measured under aerobic condition after 8 days by luminescence analysis; format: functional; conditions: H37Rv ATCC 27294, 192 h
Method in brief: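 MABA: replicating M. tb H37Rv exposed to compound aerobically for 8 days. […] Mean of at least two independent determinations ± SD.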

[2] = system: Mycobacterium tuberculosis; assay: Antimicrobial activity against Mycobacterium tuberculosis H37Rv ATCC 27294 harboring pFCA-lux AB gene measured under anaerobic condition after 11 days by luminescence analysis; format: functional; conditions: H37Rv ATCC 27294, 264 h
Method in brief: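 LORA: luminescence-based low-oxygen-recovery assay on nonreplicating M. tb, 11-day anaerobic exposure. MIC is the mean of at least two independent determinations ± SD.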

| SMILES | MIC [1] [µM] | MIC [2] [µM] |
| --- | --- | --- |
| O=C(Cc1ccc(-c2ccc(OC(F)(F)F)cc2)cc1)N[C@@H]1COc2nc([N+](=O)[O-])cn2C1 | 0.22 (≈ 0.102 µg/mL) | 5 (≈ 2.31 µg/mL) |
| O=C(N[C@@H]1COc2nc([N+](=O)[O-])cn2C1)OCc1ccc(-c2ccc(OC(F)(F)F)cc2)cc1 | 0.11 (≈ 0.0526 µg/mL) | 5 (≈ 2.39 µg/mL) |
| O=C(CN[C@@H]1COc2nc([N+](=O)[O-])cn2C1)Nc1ccc(OC(F)(F)F)cc1 | 0.7 (≈ 0.281 µg/mL) | 46 (≈ 18.5 µg/mL) |
| O=[N+]([O-])c1cn2c(n1)OC[C@@H](NS(=O)(=O)c1ccccc1OC(F)(F)F)C2 | > 64 | > 64 |
| O=C(Nc1ccc(-c2ccc(F)nc2)cc1)N[C@@H]1COc2nc([N+](=O)[O-])cn2C1 | 0.24 (≈ 0.0956 µg/mL) | 11 (≈ 4.38 µg/mL) |
| O=C(NCc1ccc(-c2ccc(OC(F)(F)F)cc2)cc1)O[C@@H]1COc2nc([N+](=O)[O-])cn2C1 | 0.52 (≈ 0.249 µg/mL) | 2.4 (≈ 1.15 µg/mL) |
| CN(C(=O)c1cccc(OC(F)(F)F)c1)[C@@H]1COc2nc([N+](=O)[O-])cn2C1 | 24 (≈ 9.27 µg/mL) | > 64 |
| CN(C(=O)c1ccccc1OC(F)(F)F)[C@@H]1COc2nc([N+](=O)[O-])cn2C1 | 45 (≈ 17.4 µg/mL) | > 64 |
| O=[N+]([O-])c1cn2c(n1)OC[C@@H](NC(=S)Nc1ccc(OC(F)(F)F)cc1)C2 | 8 (≈ 3.23 µg/mL) | > 64 |
| O=C(COc1ccc(-c2ccc(C(F)(F)F)cc2)cc1)N[C@@H]1COc2nc([N+](=O)[O-])cn2C1 | 0.25 (≈ 0.116 µg/mL) | > 32 |
| O=C(COc1ccc(-c2ccc(C(F)(F)F)nc2)cc1)N[C@@H]1COc2nc([N+](=O)[O-])cn2C1 | 0.69 (≈ 0.32 µg/mL) | 30 (≈ 13.9 µg/mL) |
| O=C(Nc1ccc(-c2ccc(F)cc2)cc1)O[C@@H]1COc2nc([N+](=O)[O-])cn2C1 | 1.3 (≈ 0.518 µg/mL) | 18 (≈ 7.17 µg/mL) |
| O=C(CN[C@@H]1COc2nc([N+](=O)[O-])cn2C1)c1ccc(OC(F)(F)F)cc1 | 7.6 (≈ 2.94 µg/mL) | > 64 |
| O=C(Nc1ccc(-c2ccc(F)cc2)cc1)N[C@@H]1COc2nc([N+](=O)[O-])cn2C1 | 1.3 (≈ 0.517 µg/mL) | 9.1 (≈ 3.62 µg/mL) |
| O=C(O[C@@H]1COc2nc([N+](=O)[O-])cn2C1)N1CCN(c2ccc(OC(F)(F)F)cc2)CC1 | 0.033 (≈ 0.0151 µg/mL) | 1.1 (≈ 0.503 µg/mL) |
| O=[N+]([O-])c1cn2c(n1)OC[C@@H](OCc1ccc(-c3ccc(OC(F)(F)F)cc3)cc1)C2 | 0.35 (≈ 0.152 µg/mL) |  |
| O=C(N[C@@H]1COc2nc([N+](=O)[O-])cn2C1)OCc1ccc(-c2ccc(C(F)(F)F)nc2)cc1 | 0.23 (≈ 0.107 µg/mL) | 4.7 (≈ 2.18 µg/mL) |
| O=C(NCc1ccc(-c2ccc(OC(F)(F)F)cc2)cc1)N[C@@H]1COc2nc([N+](=O)[O-])cn2C1 | 1 (≈ 0.477 µg/mL) | 32 (≈ 15.3 µg/mL) |

| SMILES | MIC [1] [µM] | MIC [2] [µM] |
| --- | --- | --- |
| O=[N+]([O-])c1cn2c(n1)OC[C@@H](NS(=O)(=O)c1ccc(OC(F)(F)F)cc1)C2 | 9.7 (≈ 3.96 µg/mL) | > 64 |
| O=C(NCc1ccc(-c2ccc(F)cc2)cc1)N[C@@H]1COc2nc([N+](=O)[O-])cn2C1 | 0.11 (≈ 0.0453 µg/mL) | 26 (≈ 10.7 µg/mL) |
| O=C(Nc1ccc(OC(F)(F)F)cc1)N[C@@H]1COc2nc([N+](=O)[O-])cn2C1 | 0.23 (≈ 0.0891 µg/mL) | 4.2 (≈ 1.63 µg/mL) |
| O=C(Cc1ccc(-c2ccc(C(F)(F)F)cc2)cc1)N[C@@H]1COc2nc([N+](=O)[O-])cn2C1 | 0.44 (≈ 0.196 µg/mL) | 23 (≈ 10.3 µg/mL) |
| CN(Cc1ccc(OC(F)(F)F)cc1)C1CCN(C(=O)O[C@@H]2COc3nc([N+](=O)[O-])cn3C2)CC1 | 0.18 (≈ 0.0899 µg/mL) | 26 (≈ 13 µg/mL) |
| O=[N+]([O-])c1cn2c(n1)OC[C@@H](OCc1cccc(OC(F)(F)F)c1)C2 | 0.36 (≈ 0.129 µg/mL) | 2.1 (≈ 0.754 µg/mL) |
| O=C(N[C@@H]1COc2nc([N+](=O)[O-])cn2C1)OCc1ccc(-c2ccc(C(F)(F)F)cc2)cc1 | 0.08 (≈ 0.037 µg/mL) | 4.5 (≈ 2.08 µg/mL) |
| O=C(Nc1cccc(-c2ccc(OC(F)(F)F)cc2)c1)O[C@@H]1COc2nc([N+](=O)[O-])cn2C1 | 0.06 (≈ 0.0279 µg/mL) | 0.85 (≈ 0.395 µg/mL) |
| O=C(Cc1ccc(-c2ccc(C(F)(F)F)nc2)cc1)N[C@@H]1COc2nc([N+](=O)[O-])cn2C1 | 0.46 (≈ 0.206 µg/mL) | > 32 |
| O=C(NCc1ccc(OC(F)(F)F)cc1)N[C@@H]1COc2nc([N+](=O)[O-])cn2C1 | 0.27 (≈ 0.108 µg/mL) | 4.1 (≈ 1.65 µg/mL) |
| O=C(Nc1cccc(-c2ccc(C(F)(F)F)nc2)c1)N[C@@H]1COc2nc([N+](=O)[O-])cn2C1 | 0.22 (≈ 0.0986 µg/mL) | 13 (≈ 5.83 µg/mL) |
| O=C(N[C@@H]1COc2nc([N+](=O)[O-])cn2C1)c1ccc(OC(F)(F)F)cc1 | 1.8 (≈ 0.67 µg/mL) |  |
| CN(C(=O)N(C)[C@@H]1COc2nc([N+](=O)[O-])cn2C1)c1ccc(OC(F)(F)F)cc1 | 12 (≈ 4.98 µg/mL) | > 64 |
| O=C(N[C@@H]1COc2nc([N+](=O)[O-])cn2C1)Oc1ccc(OC(F)(F)F)cc1 | > 64 | 64 (≈ 24.8 µg/mL) |
| O=C(Nc1cccc(-c2ccc(F)cc2)c1)N[C@@H]1COc2nc([N+](=O)[O-])cn2C1 | 0.03 (≈ 0.0119 µg/mL) | 3.8 (≈ 1.51 µg/mL) |
| CN([C@@H]1COc2nc([N+](=O)[O-])cn2C1)S(=O)(=O)c1ccccc1OC(F)(F)F | 20 (≈ 8.45 µg/mL) | 45 (≈ 19 µg/mL) |
| O=C(Nc1cccc(-c2ccc(OC(F)(F)F)cc2)c1)N[C@@H]1COc2nc([N+](=O)[O-])cn2C1 | 0.25 (≈ 0.116 µg/mL) | 5.8 (≈ 2.69 µg/mL) |
